Data published in ChEMBL document CHEMBL4334471, “Discovery of 1,8-disubstituted-[1,2,3]triazolo[4,5-c]quinoline derivatives as a new class of Hippo signaling pathway inhibitors” (Bioorg Med Chem Lett, 2019).

Key:
[1] = biological target: Cyclin-dependent kinase 13/Cyclin-K (Homo sapiens) (UniProt Q14004+O75909); experiment: Inhibition of recombinant full length human CDK13/cyclinK assessed as residual activity at 10 uM using RSRSRSRSRSRSR as substrate incubated for 40 mins in presence of [gamma-33ATP] by scintillation counting based radiometry assay relative to control; assay type: protein-complex assay
[2] = biological target: Serine/threonine-protein kinase PLK3 (Homo sapiens) (UniProt Q9H4B4); experiment: Inhibition of recombinant human Plk3 (19 to 301 residues) assessed as residual activity at 10 uM using casein as substrate incubated for 40 mins in presence of [gamma33P]ATP by scintillation counting based radiometry assay relative to control
[3] = biological target: Mitogen-activated protein kinase kinase kinase kinase 3 (Homo sapiens) (UniProt Q8IVH8); experiment: Inhibition of recombinant human MAP4K3 (1 to 291 residues) assessed as residual activity at 10 uM using RLGRDKYKTLRQI as substrate incubated for 40 mins in presence of [gamma-33ATP by scintillation counting based radiometry assay relative to control
[4] = biological target: Tyrosine-protein kinase Srms (Homo sapiens) (UniProt Q9H3Y6); experiment: Inhibition of recombinant human SRMS assessed as residual activity at 10 uM presence of [gamma33P]ATP by scintillation counting based radiometry assay relative to control
Tyrosine-protein kinase Srms (Homo sapiens), sequence (Q9H3Y6 whole entry): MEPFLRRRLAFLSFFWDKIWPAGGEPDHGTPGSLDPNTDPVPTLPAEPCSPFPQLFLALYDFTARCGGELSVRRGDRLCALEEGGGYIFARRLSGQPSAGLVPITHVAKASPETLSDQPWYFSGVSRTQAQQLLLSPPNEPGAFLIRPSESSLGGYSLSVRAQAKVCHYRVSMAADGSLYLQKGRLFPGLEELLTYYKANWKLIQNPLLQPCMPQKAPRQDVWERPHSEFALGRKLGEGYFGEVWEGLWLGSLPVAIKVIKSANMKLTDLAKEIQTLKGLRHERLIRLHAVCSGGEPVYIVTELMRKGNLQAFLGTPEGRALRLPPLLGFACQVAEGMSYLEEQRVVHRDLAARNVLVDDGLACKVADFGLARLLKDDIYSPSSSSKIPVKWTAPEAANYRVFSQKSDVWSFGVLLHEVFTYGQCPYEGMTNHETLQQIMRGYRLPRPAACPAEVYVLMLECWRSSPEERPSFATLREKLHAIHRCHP

A549 = experiment: Inhibition of hippo signalling protein in human A549 cells cotransfected with CTGF promoter-driven firefly luciferase and CMV promoter-driven renilla luciferase gene incubated for 24 hrs by dual-luciferase gene assay; assay type: cell-based
How it was run: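 Dual-luciferase reporter read-out in A549-CTGF cells after 24 h culture with compound. Firefly luciferase is expressed relative to DMSO-treated cells, set as 1. Screening used 10 µM. Values are mean ± SEM of three independent experiments.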

[5] = biological target: Protein kinase C zeta type (Homo sapiens) (UniProt Q05513); experiment: Inhibition of recombinant human PKCzeta (2 to end residues) assessed as residual activity at 10 uM using ERMRPRKRQGSVRRRV as substrate incubated for 40 mins in presence of [gamma33P]ATP by scintillation counting based radiometry assay relative to control
Protein kinase C zeta type (Homo sapiens), sequence (Q05513 whole entry): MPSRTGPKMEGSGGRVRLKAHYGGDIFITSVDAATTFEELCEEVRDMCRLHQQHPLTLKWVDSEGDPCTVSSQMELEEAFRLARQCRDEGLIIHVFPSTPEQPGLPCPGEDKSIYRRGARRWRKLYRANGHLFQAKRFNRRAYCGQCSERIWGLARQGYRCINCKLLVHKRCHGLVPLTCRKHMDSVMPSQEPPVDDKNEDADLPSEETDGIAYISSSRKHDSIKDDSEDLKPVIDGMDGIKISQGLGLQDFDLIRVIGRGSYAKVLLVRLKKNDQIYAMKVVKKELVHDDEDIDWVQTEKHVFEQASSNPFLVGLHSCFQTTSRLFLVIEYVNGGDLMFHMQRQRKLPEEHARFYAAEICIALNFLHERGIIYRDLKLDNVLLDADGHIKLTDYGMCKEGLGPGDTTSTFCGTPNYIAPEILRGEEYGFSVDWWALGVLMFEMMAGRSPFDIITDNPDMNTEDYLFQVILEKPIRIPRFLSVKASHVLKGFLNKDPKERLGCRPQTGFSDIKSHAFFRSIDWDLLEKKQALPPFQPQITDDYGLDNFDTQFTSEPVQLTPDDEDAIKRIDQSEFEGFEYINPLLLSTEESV

[6] = biological target: Mitogen-activated protein kinase 12 (Homo sapiens) (UniProt P53778); experiment: Inhibition of recombinant human full length SAPK3 assessed as residual activity at 10 uM using myelin basic protein as substrate incubated for 40 mins in presence of [gamma33P]ATP by scintillation counting based radiometry assay relative to control
[7] = system: Discoidin domain-containing receptor 2 (Homo sapiens), Q16832 [UNDEFINED MUTATION]; experiment: Inhibition of recombinant human DDR2 S642A mutant (467 to end residues) assessed as residual activity at 10 uM using KKSRGDYMTMQIG as substrate at 40 mins in presence of [gamma-33ATP] by scintillation counting based radiometry assay relative to control
Discoidin domain-containing receptor 2 (Homo sapiens), Q16832 [UNDEFINED MUTATION], sequence (Q16832 whole entry, looked up, stated change not applied, the tested form may be a part): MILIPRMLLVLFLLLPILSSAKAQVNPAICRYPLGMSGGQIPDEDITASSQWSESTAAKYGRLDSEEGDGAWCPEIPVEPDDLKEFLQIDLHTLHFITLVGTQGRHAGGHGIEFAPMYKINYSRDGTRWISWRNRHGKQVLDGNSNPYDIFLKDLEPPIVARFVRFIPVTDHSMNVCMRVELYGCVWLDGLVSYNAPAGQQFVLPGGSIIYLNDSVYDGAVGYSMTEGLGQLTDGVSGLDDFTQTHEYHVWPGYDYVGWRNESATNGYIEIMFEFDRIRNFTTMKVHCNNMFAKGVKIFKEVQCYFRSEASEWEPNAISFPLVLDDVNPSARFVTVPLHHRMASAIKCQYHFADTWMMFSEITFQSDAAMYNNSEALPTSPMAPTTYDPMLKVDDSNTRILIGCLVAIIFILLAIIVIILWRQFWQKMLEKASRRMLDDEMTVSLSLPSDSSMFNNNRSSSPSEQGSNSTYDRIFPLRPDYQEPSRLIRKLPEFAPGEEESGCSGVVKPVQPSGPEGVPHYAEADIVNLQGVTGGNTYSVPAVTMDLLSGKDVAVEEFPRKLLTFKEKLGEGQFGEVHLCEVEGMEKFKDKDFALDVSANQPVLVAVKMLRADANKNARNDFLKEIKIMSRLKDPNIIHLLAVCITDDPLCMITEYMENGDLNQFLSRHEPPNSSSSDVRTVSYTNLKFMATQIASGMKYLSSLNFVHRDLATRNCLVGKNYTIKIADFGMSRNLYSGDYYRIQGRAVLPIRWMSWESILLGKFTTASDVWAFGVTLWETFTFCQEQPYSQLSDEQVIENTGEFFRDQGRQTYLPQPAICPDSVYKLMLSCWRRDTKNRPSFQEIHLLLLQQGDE

Mus musculus = species on record: Mus musculus; experiment: Inhibition of mouse ABL1 L782P/G784R/W785L/L786V mutant (27 to end residues) at 10 uM using EAIYAAPFAKKK as substrate incubated for 40 mins in presence of [gamma-33ATP] by scintillation counting based radiometry assay relative to control; parameters: scale not given: the % may be the effect or the level left
[8] = biological target: Myosin light chain kinase 2, skeletal/cardiac muscle (Homo sapiens) (UniProt Q9H1R3); experiment: Inhibition of recombinant full length human MYLK2 assessed as residual activity at 10 uM using KKLNRTLSFAEPG as substrate measured after 40 mins in presence of [gamma33P]ATP by scintillation counting based radiometry assay relative to control
Fungi = experiment: Inhibition of recombinant fungi CK1 (2 to 298 residues) assessed as residual activity at 10 uM using KRRRALS(p)VASLPGL as substrate incubated for 40 mins in presence of [gamma-33ATP] by scintillation counting based radiometry assay relative to control
[9] = biological target: Interleukin-1 receptor-associated kinase 1 (Homo sapiens) (UniProt P51617); experiment: Inhibition of human IRAK1 (194 to end residues) assessed as residual activity at 10 uM using myelin basic protein as substrate after 40 mins by [gamma-33ATP] radiometric assay relative to control
Interleukin-1 receptor-associated kinase 1 (Homo sapiens), sequence (P51617 whole entry, looked up): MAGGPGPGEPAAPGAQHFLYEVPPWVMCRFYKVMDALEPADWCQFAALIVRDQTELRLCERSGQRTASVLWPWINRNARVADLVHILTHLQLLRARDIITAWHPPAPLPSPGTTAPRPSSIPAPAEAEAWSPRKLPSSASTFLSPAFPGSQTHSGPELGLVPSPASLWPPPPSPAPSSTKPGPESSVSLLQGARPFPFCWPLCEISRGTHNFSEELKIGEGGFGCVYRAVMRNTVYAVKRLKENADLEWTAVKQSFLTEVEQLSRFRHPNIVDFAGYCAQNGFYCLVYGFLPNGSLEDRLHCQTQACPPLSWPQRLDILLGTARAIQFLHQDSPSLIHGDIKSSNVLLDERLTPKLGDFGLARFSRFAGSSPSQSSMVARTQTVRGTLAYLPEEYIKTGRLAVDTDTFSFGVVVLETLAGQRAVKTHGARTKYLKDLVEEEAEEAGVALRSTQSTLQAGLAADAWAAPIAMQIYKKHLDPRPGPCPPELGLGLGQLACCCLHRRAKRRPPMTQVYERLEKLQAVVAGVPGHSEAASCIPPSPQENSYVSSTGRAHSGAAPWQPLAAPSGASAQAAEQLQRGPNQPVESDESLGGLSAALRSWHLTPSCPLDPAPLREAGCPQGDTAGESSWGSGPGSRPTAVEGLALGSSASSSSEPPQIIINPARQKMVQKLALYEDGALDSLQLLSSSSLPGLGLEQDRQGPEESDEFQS

Homo sapiens = species on record: Homo sapiens; experiment: Inhibition of recombinant human full length PI3K p110/p85 assessed as residual activity at 10 uM using phosphatidylinositol-4, 5-bisphosphate as substrate measured after 40 mins by fluorescence assay relative to control
[10] = biological target: LIM domain kinase 1 (Homo sapiens) (UniProt P53667); experiment: Inhibition of recombinant human LIMK1 (285 to 638 residues) assessed as residual activity at 10 uM using cofilin as substrate after 40 mins in presence of [gamma-33ATP] by scintillation counting based radiometry assay relative to control
[11] = biological target: Insulin receptor (Homo sapiens) (UniProt P06213); experiment: Inhibition of human IR activated (1005 to 1310 residues) assessed as residual activity at 10 uM using KKSRGDYMTMQIG as substrate after 40 mins by [gamma-33ATP] radiometric assay relative to control
[12] = system: RAF proto-oncogene serine/threonine-protein kinase (Homo sapiens), P04049 [Y340D,Y341D]; experiment: Inhibition of recombinant human C-Raf Y340D/Y341D mutant (306 to end residues) assessed as residual activity at 10 uM poly(Glu, Tyr) 4:1 as substrate incubated 40 mins in presence of [gamma-33ATP] by scintillation counting based radiometry assay relative to control
[13] = system: Casein kinase I isoform gamma-3 (Homo sapiens), Q9Y6M4 [UNDEFINED MUTATION]; experiment: Inhibition of recombinant human CK1gamma3 K91E/R174G/E302D mutant (1 to 330 residues) assessed as residual activity at 10 uM using KRRRALS(p)VASLPGL as substrate incubated for 40 mins in presence of [gamma-33ATP] by scintillation counting based radiometry assay relative to control
Casein kinase I isoform gamma-3 (Homo sapiens), Q9Y6M4 [UNDEFINED MUTATION], sequence (Q9Y6M4 whole entry, looked up, stated change not applied, the tested form may be a part, canonical isoform): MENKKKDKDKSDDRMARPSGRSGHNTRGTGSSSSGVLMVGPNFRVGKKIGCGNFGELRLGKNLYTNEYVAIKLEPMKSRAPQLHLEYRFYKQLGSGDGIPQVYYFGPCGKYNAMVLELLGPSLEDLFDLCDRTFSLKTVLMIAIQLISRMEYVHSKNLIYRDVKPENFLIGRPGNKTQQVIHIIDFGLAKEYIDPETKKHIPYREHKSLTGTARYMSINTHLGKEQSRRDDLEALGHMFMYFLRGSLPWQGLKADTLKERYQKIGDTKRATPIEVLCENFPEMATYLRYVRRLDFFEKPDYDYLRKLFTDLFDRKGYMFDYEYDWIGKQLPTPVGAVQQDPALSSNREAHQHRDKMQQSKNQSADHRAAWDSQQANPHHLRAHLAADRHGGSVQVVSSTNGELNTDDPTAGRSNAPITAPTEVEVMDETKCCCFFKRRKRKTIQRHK

[14] = biological target: Serine/threonine-protein kinase Nek3 (Homo sapiens) (UniProt P51956); experiment: Inhibition of recombinant full-length human NEK3 assessed as residual activity at 10 uM using myelin basic protein as substrate measured after 40 mins in presence of [gamma33P]ATP by scintillation counting based radiometry assay relative to control
[15] = biological target: Serine/threonine-protein kinase/endoribonuclease IRE1 (Homo sapiens) (UniProt O75460); experiment: Inhibition of human IRE1 (465 to end residues) assessed as residual activity at 10 uM using myelin basic protein as substrate after 40 mins by [gamma-33ATP] radiometric assay relative to control
Serine/threonine-protein kinase/endoribonuclease IRE1 (Homo sapiens), sequence (O75460 19-977 limits assumed): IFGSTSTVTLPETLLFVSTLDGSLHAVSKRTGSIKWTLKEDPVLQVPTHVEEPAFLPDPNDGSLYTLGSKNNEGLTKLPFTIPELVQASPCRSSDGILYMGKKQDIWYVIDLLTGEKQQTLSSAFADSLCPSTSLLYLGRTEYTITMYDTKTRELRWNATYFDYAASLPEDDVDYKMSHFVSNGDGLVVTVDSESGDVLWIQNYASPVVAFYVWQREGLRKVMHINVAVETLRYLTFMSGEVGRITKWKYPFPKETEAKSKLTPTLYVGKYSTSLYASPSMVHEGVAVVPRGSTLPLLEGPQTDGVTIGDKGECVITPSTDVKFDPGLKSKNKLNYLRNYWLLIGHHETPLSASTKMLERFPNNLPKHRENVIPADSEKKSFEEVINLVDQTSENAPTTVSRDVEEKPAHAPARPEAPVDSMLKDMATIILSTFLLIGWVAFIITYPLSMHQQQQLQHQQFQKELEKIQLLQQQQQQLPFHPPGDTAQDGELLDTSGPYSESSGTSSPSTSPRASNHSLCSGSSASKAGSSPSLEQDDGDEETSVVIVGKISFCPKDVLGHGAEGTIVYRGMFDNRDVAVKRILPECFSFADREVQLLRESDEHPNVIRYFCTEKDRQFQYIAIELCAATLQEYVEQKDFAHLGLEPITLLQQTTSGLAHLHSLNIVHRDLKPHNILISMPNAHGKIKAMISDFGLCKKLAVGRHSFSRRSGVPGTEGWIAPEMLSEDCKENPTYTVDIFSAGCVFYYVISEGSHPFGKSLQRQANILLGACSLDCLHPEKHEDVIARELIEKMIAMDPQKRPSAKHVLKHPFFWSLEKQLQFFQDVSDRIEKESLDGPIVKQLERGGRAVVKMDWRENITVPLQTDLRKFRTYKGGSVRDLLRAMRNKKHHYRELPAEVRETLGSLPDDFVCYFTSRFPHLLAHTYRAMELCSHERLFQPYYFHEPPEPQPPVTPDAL

[16] = biological target: Serine/threonine-protein kinase TBK1 (Homo sapiens) (UniProt Q9UHD2); experiment: Inhibition of recombinant full length human TBK1 assessed as residual activity at 10 uM using KRRRALS(p)VASLPGL as substrate incubated for 40 mins in presence of [gamma33P]ATP by scintillation counting based radiometry assay relative to control
[17] = biological target: NT-3 growth factor receptor (Homo sapiens) (UniProt Q16288); experiment: Inhibition of recombinant human TRKC (510 to end residues) assessed as residual activity at 10 uM using GEEPLYWSFPAKK as substrate incubated for 40 mins in presence of [gamma33P]ATP by scintillation counting based radiometry assay relative to control
NT-3 growth factor receptor (Homo sapiens), sequence (Q16288 32-839 limits assumed): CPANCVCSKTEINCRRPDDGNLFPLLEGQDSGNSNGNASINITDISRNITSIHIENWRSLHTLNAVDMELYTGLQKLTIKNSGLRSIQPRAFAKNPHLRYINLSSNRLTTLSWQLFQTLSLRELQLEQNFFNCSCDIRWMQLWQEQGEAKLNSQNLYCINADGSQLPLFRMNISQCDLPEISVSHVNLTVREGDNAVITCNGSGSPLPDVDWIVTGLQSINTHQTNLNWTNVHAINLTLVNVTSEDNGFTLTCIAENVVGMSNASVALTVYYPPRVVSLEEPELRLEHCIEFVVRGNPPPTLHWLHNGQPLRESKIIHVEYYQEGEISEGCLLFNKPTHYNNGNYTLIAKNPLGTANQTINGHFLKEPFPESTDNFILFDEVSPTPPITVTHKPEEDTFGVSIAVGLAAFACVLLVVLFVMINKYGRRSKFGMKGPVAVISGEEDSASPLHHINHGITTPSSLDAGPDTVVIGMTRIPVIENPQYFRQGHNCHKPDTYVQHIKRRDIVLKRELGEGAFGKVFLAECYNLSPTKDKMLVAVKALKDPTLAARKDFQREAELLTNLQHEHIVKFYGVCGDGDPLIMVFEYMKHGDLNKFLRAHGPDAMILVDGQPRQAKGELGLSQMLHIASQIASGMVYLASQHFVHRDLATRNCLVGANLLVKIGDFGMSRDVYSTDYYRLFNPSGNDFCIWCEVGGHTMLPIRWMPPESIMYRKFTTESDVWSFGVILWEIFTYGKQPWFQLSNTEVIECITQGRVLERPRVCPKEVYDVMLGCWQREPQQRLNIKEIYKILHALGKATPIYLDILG

C[C@@H](c1ccccc1)n1nnc2cnc3ccc(-c4cnc5[nH]ccc5c4)cc3c21
Activity [1]: 84%
Activity [2]: 71%
Activity [3]: 73%
Activity [4]: 30%
inhibition (A549): Dose-dependent effect
Activity [5]: 84%
Activity [6]: 91%
Activity [7]: 35%
Activity (Mus musculus): 0%
Activity [8]: 70%
Activity (Fungi): 37%
Activity [9]: 84%
Activity (Homo sapiens): 3 to 9%
Activity [10]: 95%
Activity [11]: 62%
Activity [12]: 77%
Activity [13]: 45%
Activity [14]: 73%
Activity [15]: 86%
Activity [16]: 85%
Activity [17]: 2%
